About 220 (0.067%) of roughly 330,000 compounds were called active.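 The calls were made as follows: active = response, share of CD8 T cells binding vesicles, and their 90th percentile fluorescence all below set limits (cut at about 80% in these data, passing the limit was not always enough); inactive = the rest, inconclusive results apart.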 Only a selection was taken, and actives are over-represented in it overall.

The nature of the test: murine CD8 T cell vesicle adhesion modulation – mouse 2C CD8+ T cells, flow cytometry, primary screen (AID 2052).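 As to double positive events: binding gate set so that unloaded-vesicle control wells show 10% double positive cells.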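 As to response (vesicle binding): values below 100% mean blocked vesicle binding to the CD8+ T cells.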 The note with it: 2C CD8+ T cell-vesicle binding, at 7 µM, stronger effect = lower value; double positive events: measured here: CD8+ vesicle-bound cell fraction. Summed up: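 Also added: QL9-peptide-loaded Drosophila micro-vesicles bearing Ld, ICAM-1 and B7-1; Test system: purified 2C TCR transgenic mouse naive CD8+ T cells; Measured by: cytometric PE anti-B7-1 and Alexa647 anti-CD8 signals after 1% paraformaldehyde fixation; Timing: binding step 1.5 h, 37 °C, antibody labelling 20 min, ice.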
For the compound `CCOC(=O)N1CCN(S(=O)(=O)c2ccc3c(c2)C(C)C(=O)N3)CC1` (centres undefined), the double positive events turned out to be 29.9% and the response (vesicle binding) is 289% (inactive).
On to `O=C(COC(=O)Cc1c[nH]c2ccccc12)NCCc1ccccc1`, for which the double positive events is 19.5% and the response (vesicle binding) was 241% (inactive).
On to `COc1ccc(CNc2nnnn2C)cc1`, for which the double positive events is 4% and the response (vesicle binding) was 0% (active).
For `Cc1cc(C)n(C(=O)c2ccc(C)c(S(=O)(=O)N3CCOCC3)c2)n1` the same measures were 54% and 212% (inactive).
Turning to `Cc1ccccc1NC(=O)Nc1ccccc1N1CCCCC1`, the double positive events amounted to 27.3% and the response (vesicle binding) is 308% (inactive).
On the same counts, the results for `O=C(Nc1ccc(N2CCOCC2)cc1)c1ccc(-c2ccccc2[N+](=O)[O-])o1` are 30.7% and 205% (inactive).
On the same counts, the results for `OC(CNCc1ccc(Cl)c(Cl)c1)c1ccccc1` (centres undefined) are 58.3% and 66.1% (inactive).
For `CN(C)S(=O)(=O)c1cccc(NC(=O)COc2ccc3ccccc3c2)c1` the same measures were 30.4% and 566% (inactive).
In the case of `Cc1ccc(OCC(=O)Nc2ccc(C(=O)O)cc2NC(=O)COc2ccc(C)c(C)c2)cc1C`, the double positive events amounted to 35.6% and the response (vesicle binding) was 196% (inactive).
Consider `COc1ccc([N+](=O)[O-])cc1NC(=O)c1ccc(N(Cc2ccccc2C)S(C)(=O)=O)cc1`, for which the double positive events was found to be 0.1% and the response (vesicle binding) was 6.1% (active).
For `COc1ccc(CCNC(=O)c2ccccc2OCc2ccccc2)cc1` the same measures were 12.3% and 205% (inactive).
For `CCCN1CCN(C(=O)Cn2ncc3ccccc32)CC1` the same measures were 45.8% and 326% (inactive).
On the same counts, the results for `COCc1cc(C)n(CC(=O)NCC2CCCO2)c(=O)c1C#N` (centres undefined) are 19.7% and 237% (inactive).
Take `Cc1nc([N+](=O)[O-])c(NCCCO)n1Cc1ccccc1`: the double positive events worked out at 19.6% and the response (vesicle binding) was 72.9% (inactive).
As for `Cc1cc(C(=O)N2CCN(c3ccccn3)CC2)c(C)o1`, the double positive events turned out to be 21% and the response (vesicle binding) was 214% (inactive).
On the same counts, the results for `COc1ccc(N2CC(C)Cn3c2nc2c3c(=O)n(Cc3ccccc3F)c(=O)n2C)c(OC)c1` (centres undefined) are 27.6% and 423% (inactive).
On the same counts, the results for `CCc1ccc(NC(=O)C(=O)N/N=C(\C)CC(=O)NCCOC)cc1` are 23.6% and 154% (inactive).
As to `COc1ccc(C2c3[nH]c4ccccc4c3C[C@H]3C(=O)N(CC(C)C)CC(=O)N23)c(OC)c1` (some centres undefined), the double positive events worked out at 23.9% and the response (vesicle binding) is 1350% (inactive).
Consider `Cc1cc(C)cc(NC(=O)NC2CCN(CC(=O)Nc3cccc(Cl)c3C)CC2)c1`, for which the double positive events was 43.5% and the response (vesicle binding) was 437% (inactive).
Take `CCc1ccccc1NC(=O)[C@@H]1CCC(=O)N1C1OC(=O)c2c1ccc(OC)c2OC` (some centres undefined): the double positive events turned out to be 15.9% and the response (vesicle binding) is 194% (inactive).
As to `Cc1ccc(CNC(=O)COC(=O)C2CCC2)cc1`, the double positive events was determined as 37.4% and the response (vesicle binding) is 742% (inactive).
For `Cc1ccc(C)c2[nH]c(=O)c(CCNC(=O)CC(C)C)cc12` the same measures were 38.5% and 832% (inactive).
On the same counts, the results for `CC(=O)N1CCc2cc(S(=O)(=O)NC3CCCCC3)ccc21` are 27% and 222% (inactive).
On the same counts, the results for `O=C(NCc1ccc2c(c1)OCO2)c1ccc(Cl)s1` are 0% and 0% (active).
In the case of `NS(=O)(=O)c1cc(Cl)c(Cl)c(S(N)(=O)=O)c1`, the double positive events was found to be 42.1% and the response (vesicle binding) was 570% (inactive).
For `COCCn1nnnc1C(c1cc2ccc(OC)cc2[nH]c1=O)N1CCc2ccccc2C1` (centres undefined) the same measures were 16.7% and 0% (active).
Take `Cc1ccc(C(=O)Nc2ccc(C)c(S(=O)(=O)N(C)C)c2)s1`: the double positive events was 45.5% and the response (vesicle binding) was 218% (inactive).
With `Cc1ccccc1CN(c1ccc(C(=O)NCC2CCCO2)cc1)S(C)(=O)=O` (centres undefined), the double positive events was 4.3% and the response (vesicle binding) is 168% (inactive).
On the same counts, the results for `CC(=O)Nc1nc2c(s1)C(=O)NCC(C)(C)C2` are 50.4% and 439% (inactive).
Take `O=C(CSc1ccc(-c2ccccn2)nn1)Nc1ccccc1`: the double positive events was 12.5% and the response (vesicle binding) was 157% (inactive).
On the same counts, the results for `Cc1cc(C)c(S(=O)(=O)c2cc(F)ccc2C)c(=O)[nH]1` are 44.2% and 185% (inactive).
On to `CCc1nnc(NC(=O)CSc2nc(SC)ns2)s1`, for which the double positive events is 35.8% and the response (vesicle binding) is 236% (inactive).
On the same counts, the results for `CCC(CC)C(=O)Nc1cc(C(=O)OC)cc(C(=O)OC)c1` are 23.6% and 410% (inactive).
For `CN(C)N=Nc1ccc2nc[nH]c2c1` the same measures were 13.7% and 692% (inactive).
On the same counts, the results for `NC(=O)COc1ccc(C23CC4CC(CC(C4)C2)C3)cc1` are 52.9% and 159% (inactive).
On to `COc1cc(N)c(Cl)cc1C(=O)OCC(=O)c1ccc2c(c1)NC(=O)CO2`, for which the double positive events was 29.1% and the response (vesicle binding) is 484% (inactive).
On the same counts, the results for `CCn1c2c(c3ccc(OC)cc31)CCCC2=O` are 43.3% and 241% (inactive).
On the same counts, the results for `COc1ccc(N(CC(=O)Nc2ccc(C)cc2C)S(=O)(=O)c2ccccc2[N+](=O)[O-])c(OC)c1` are 61.2% and 182% (inactive).
For `CC1C(c2ccccc2)=[N+]([O-])C2(CCCC2)N1O` (centres undefined) the same measures were 34.2% and 259% (inactive).
For `O=C(CC1Oc2ccccc2NC1=O)NCCCN1CCN(Cc2ccccc2)CC1` (centres undefined), the double positive events came out at 40.4% and the response (vesicle binding) is 363% (inactive).
For `CC(=O)c1cc(-c2ccccc2)n(CCC(=O)NC2CCCCCC2)c1C` the same measures were 47.9% and 183% (inactive).
In the case of `Cc1c(NC(=S)NC(=O)CCc2ccccc2)c(=O)n(-c2ccccc2)n1C`, the double positive events was 1.1% and the response (vesicle binding) was 17.6% (active).

For the origin of these results see PubChem BioAssay AID2052 (NMMLSC, 2009).
